Converted amounts (≈) assume the structure as drawn.
Legend:
[1] = Thermodynamic aqueous solubility of the compound in fasted state simulated intestinal fluid after 24 hrs by HPLC analysis; format: physicochemical; details: read-out: Therm_solubility
Outline: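 Solubility in FaSSIF. The sample was filtered and concentration measured by HPLC/UV.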

[2] = Oral bioavailability in rat at […]; format: ADME, organism-based; details: in vivo
[3] = Tmax in rat at […], po; format: ADME, organism-based; design: dose 2.5 mg/kg, route oral; details: in vivo
[4] = Cmax in rat at […], po; format: ADME, organism-based; design: dose 2.5 mg/kg, route oral; details: in vivo
[5] = Apparent permeability from apical to basolateral side of human Caco2 cells; format: ADME, cell-based; details: Caco-2
[6] = Apparent permeability from basolateral to apical side of human Caco2 cells; format: ADME, cell-based; details: Caco-2
[7] = AUC in rat at […], po; format: ADME, organism-based; design: dose 2.5 mg/kg, route oral; details: plasma

solubility thermodynamic at 24 h [1] | Structure (SMILES) | further results
25 µg/mL (≈ 63.8 µM) | O=S(=O)(Nc1cccc(CO)c1)c1ccc(-c2ccc(F)cc2)cc1Cl | –
24 µg/mL (≈ 64.6 µM) | Cc1c(CO)cccc1NS(=O)(=O)c1ccc(-c2ccc(F)cc2)cc1 | –
4 µg/mL (≈ 9.21 µM) | O=S(=O)(Nc1ccc(O)c(CO)c1)c1ccc(-c2ccc(Br)cc2)cc1 | –
57 µg/mL (≈ 159 µM) | O=S(=O)(Nc1cccc(CO)c1)c1ccc(-c2ccccc2F)cc1 | –
50 µg/mL (≈ 133 µM) | O=S(=O)(Nc1cccc(CO)c1)c1ccc(-c2ccc(F)cc2F)cc1 | –
40 µg/mL (≈ 98 µM) | O=S(=O)(Nc1cccc(CO)c1)c1ccc(-c2ccc(Cl)cc2Cl)cc1 | bioavailability [2]: 8%; Tmax [3]: 50 min; Cmax [4]: 30 ng/mL; Papp A→B [5]: 1.5 ×10⁻⁶ cm/s; Papp B→A [6]: 5.5 ×10⁻⁶ cm/s; AUC [7]: 110 ng·h/mL

More lines, now with the values behind:

Structure (SMILES) | solubility thermodynamic at 24 h [1] | further results
Cc1c(CO)cccc1NS(=O)(=O)c1ccc(-c2ccc(F)cc2F)cc1 | 43 µg/mL (≈ 110 µM) | –
Cc1c(CO)cccc1NS(=O)(=O)c1ccc(-c2ccc(Br)cc2)cc1 | 12 µg/mL (≈ 27.8 µM) | –
Cc1ccc(CO)cc1NS(=O)(=O)c1ccc(-c2ccc(Br)cc2)cc1 | 47 µg/mL (≈ 109 µM) | –
O=S(=O)(Nc1cccc(CO)c1Cl)c1ccc(-c2ccc(Br)cc2)cc1 | 14 µg/mL (≈ 30.9 µM) | –
O=S(=O)(Nc1cc(CO)ccc1Cl)c1ccc(-c2ccc(Br)cc2)cc1 | 11 µg/mL (≈ 24.3 µM) | –
O=S(=O)(Nc1cc(CO)ccc1O)c1ccc(-c2ccc(Br)cc2)cc1 | 12 µg/mL (≈ 27.6 µM) | –
O=S(=O)(Nc1cc(CO)ccc1O)c1ccc(-c2ccc(F)cc2F)cc1 | 12 µg/mL (≈ 30.7 µM) | –
O=S(=O)(Nc1cccc(CO)c1O)c1ccc(-c2ccc(Br)cc2)cc1 | 19 µg/mL (≈ 43.7 µM) | –
O=S(=O)(Nc1ccc(CO)c(CO)c1)c1ccc(-c2ccc(F)cc2F)cc1 | 32 µg/mL (≈ 78.9 µM) | –
O=S(=O)(Nc1ccc(-c2ccc(Cl)cc2Cl)cc1)c1cccc(CO)c1 | 40 µg/mL (≈ 98 µM) | –
O=S(=O)(Nc1cccc(CO)c1)c1ccc(-c2ccccc2)cc1 | 11 µg/mL (≈ 32.4 µM) | –
O=S(=O)(Nc1cccc(CO)c1)c1ccc(-c2ccc(Br)cc2)cc1 | 22 µg/mL (≈ 52.6 µM) | –
Cc1ccc(-c2ccc(S(=O)(=O)Nc3cccc(CO)c3)cc2)cc1 | 21 µg/mL (≈ 59.4 µM) | –
O=S(=O)(Nc1cccc(CO)c1)c1ccc(-c2ccc(Cl)cc2F)cc1 | 73 µg/mL (≈ 186 µM) | –

From ChEMBL document CHEMBL2321720, “Development of triarylsulfonamides as novel anti-inflammatory agents” (Bioorg Med Chem Lett, 2013)
